Reference: ChEMBL document CHEMBL1123804, “Beta-substituted cysteines as sequestering agents for ethanol-derived acetaldehyde in vivo” (1987)

What was measured:
Format in all cases: functional
[1] = system: Rattus norvegicus; experiment: Compound tested for the percentage of administered dose excreted in rat urine was determined in 0-24 hr
Outline: (§1)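 Labeled material (14C on the acetaldehyde part, with unlabeled carrier, in water) was dosed at 8.0 mmol/kg, 1.0 mL/100 g, to two overnight-fasted male Sprague-Dawley-descent rats (207 g, 247 g) kept in all-glass metabolism cages. Urine was collected separately at 2, 4, 8, 16 and 24 h. Duplicate samples were counted by liquid scintillation, and results are averaged ± SD across the two animals.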

[2] = system: Rattus norvegicus; experiment: Compound tested for the percentage of administered dose excreted in rat urine was determined in 0-2 hr; outline: as §1
[3] = system: Rattus norvegicus; experiment: Compound tested for the percentage of administered dose excreted in rat urine was determined in 16-24h; outline: as §1
[4] = system: Rattus norvegicus; experiment: Compound tested for the percentage of administered dose excreted in rat urine was determined in 2-4h; outline: as §1
[5] = system: Rattus norvegicus; experiment: Compound tested for the percentage of administered dose excreted in rat urine was determined in 4-8h; outline: as §1
[6] = system: Rattus norvegicus; experiment: Compound tested for the percentage of administered dose excreted in rat urine was determined in 8-16h; outline: as §1
[7] = system: Rattus norvegicus; experiment: Compound tested for the percentage of administration dose excreted in rat feces was determined in 0-24 hr
Outline: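 A radiolabeled dose (14C in the acetaldehyde moiety, with carrier, in water) of 8.0 mmol/kg at 1.0 mL/100 g went to two overnight-fasted male Sprague-Dawley-descent rats (207 g, 247 g) in all-glass metabolism cages. Feces collected over 24 h were lyophilized and pulverized, and 250-mg samples were combusted to 14CO2 for scintillation counting. Values are the mean ± SD of two animals.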

[8] = species on record: Rattus norvegicus; experiment: Compound tested for the percentage of CO2 expired in rat was determined in 4-8h
Outline: (§2)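 14C label on the acetaldehyde moiety, diluted with unlabeled carrier in water and given at 8.0 mmol/kg (1.0 mL/100 g; radioactivity of the solution counted in duplicate). Two male Sprague-Dawley-descent rats (207 g, 247 g) were fasted overnight and housed in all-glass metabolism cages. Expired CO2 went into two successive cold methoxyethanol/ethanolamine (2:1) traps, sampled at 2, 4, 8, 16 and 24 h. Duplicates were counted by liquid scintillation, and values are the mean ± SD of two animals.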

[9] = species on record: Rattus norvegicus; experiment: Compound tested for the percentage of CO2 expired in rat was determined in 8-16h; outline: as §2
[10] = species on record: Rattus norvegicus; experiment: Compound tested for the percentage of CO2 expired in rat was determined in 0-2 hr; outline: as §2
[11] = species on record: Rattus norvegicus; experiment: Compound tested for the percentage of CO2 expired in rat was determined in 16-24h; outline: as §2
[12] = species on record: Rattus norvegicus; experiment: Compound tested for the percentage of CO2 expired in rat was determined in 2-4h; outline: as §2
[13] = species on record: Rattus norvegicus; experiment: Compound tested for the percentage of CO2 expired in rat was determined in 0-24 hr; outline: as §2

CC1N[C@@H](C(=O)O)C(C)(C)S1 (stereo partly drawn)
Excreted [1]: 79.2%
Excreted [2]: 36.3%
Excreted [3]: 1.18%
Excreted [4]: 25.9%
Excreted [5]: 12.7%
Excreted [6]: 3.12%
Excreted [7]: 1.38%
Excreted [8]: 1.36%
Excreted [9]: 0.48%
Excreted [10]: 2.01%
Excreted [11]: 0.28%
Excreted [12]: 1.7%
Excreted [13]: 5.83%
